{"source": "the RNAGym collection of RNA variant scans (doi:10.1126/science.aae0568)", "parents": {"B1": {"name": "tRNA (parent)", "chain": "GUUCCGUUGGCGUAAUGGUAACGCGUCUCCCUCCUAAGGAGAAGACUGCGGGUUCGAGUCCCGUACGGAACG"}}, "note": "Variants at the floor of the assay were thinned out."}
{"variants_of": "B1", "assay": "yeast fitness relative to wild type (ratio to wild type); higher = fitter; tRNA-Arg(CCU), competitive growth, 37 C, YPD", "summary_of_the_method": "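Genotype frequency changes were the basis for Darwinian fitness relative to wild type. The frequencies came from 100-nucleotide paired-end sequencing of gene amplicons from the start population and each end population of pooled yeast strains with tRNA-Arg(CCU) gene variants at the native locus. Competition ran in YPD at 37°C for 24 hours in six replicates, genotypes needed ≥ 100 starting reads, and estimates < 0.5 were set to 0.5.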"}
{"variant": "GUUCCGUUGGCGAAAUGGUUACGCGUUUCCCUCCUAAGGAGGAGACUGCGGGUUCGAGUCCCGUACGGAACG", "yeast fitness": "≤ 0.5"}
{"variant": "GUUCCGUUGGCGAACUGGUAACGCGUCUCCCUGCUAAGGAGAAGACUGUGGGUUCGAGUCCCGAACGGAACG", "yeast fitness": "≤ 0.5"}
{"variant": "GUUCCGUUGGCGAACUGGUAACGCGUCUCCCUGCUAAGGAGAAGACUGUGGGUUCGAGUCUCGUACGGAACG", "yeast fitness": 0.574}
{"variant": "GUUCCGUUGGCGAAAUGGUACCGCGUCUCCCUCCUAAGGAGAAAACUGCGGGUUCGAGUCCCGUACGGAACG", "yeast fitness": "≤ 0.5"}
{"variant": "GUUCCGUUGGCGAUAUGGUAACGCGUCUCCCUCCUAAGGCGAAGACUGCGGGUUCGAGUCCCGUACGGAACG", "yeast fitness": 0.556}
{"variant": "GUUCCGUUGGCGAAAUGGUGGCGCGUCUCCCUCCUAAGGAGAAGACUGCGGGUUCGAGUCCCGUCCGGAACG", "yeast fitness": "≤ 0.5"}
{"variant": "GUUCCGUUGGCGAAAUGGUUACGUGUCUCCCUCCUAGGGAGAAGACUGCGGGUUCGAGGCCCGUACGGAACG", "yeast fitness": "≤ 0.5"}
{"variant": "GUUCCGUUGGCGAAAUGGUACCGCGUCUUCCUCCUAAGGAGAAGACUGCGGGUUCGAGUCCCGUAAGGAACG", "yeast fitness": "≤ 0.5"}
{"variant": "GUUCCGUUGGCGAUAUGGUAAGGCGUCUCCCUCCUAAGGAGAAGUCUGCGGGUUCGAGUCCCGUACGGAACG", "yeast fitness": 0.507}
{"variant": "GUUCCGUUGGCGAAAUGGUACCGCGUCUCCCUCCUAAAGUGAAGACUGCCGGUUCGAGUGCCGUACGGAGCG", "yeast fitness": "≤ 0.5"}
{"variant": "GUUCCGUUGGCGAAAUGGUACCGCGUCUCCCUCCUAGGGAGGAGACUGCGGGUUCGAGUCCCGUACGGAACG", "yeast fitness": "≤ 0.5"}
{"variant": "GUUCCGUUGGCGAACUGGUAACGCGUCUCCCUCCUAAGGAGAAGGCUGCGGGUUUGAGUCGCGUACGGAACG", "yeast fitness": "≤ 0.5"}
{"variant": "GUUCCGUUGGCGAAGUGGUAACGCGUCUCCGUCCUAAGGAGAAGACUGCGGGUUCGACUCCCGUACGGAACG", "yeast fitness": "≤ 0.5"}
{"variant": "GUUCCGUUGGCGAAAUGGUCACGCGUCUCCCUCCUAAGGAGAAGAUUGCGGGUUCGAGUCCCGUACGGAACG", "yeast fitness": 0.844}
{"variant": "GUUCCGUUGGCGAAAUGGUGACGCGUCUCCCUCCUCAGGACAAGACUGCGGGUUCGAGUCUCGUACGGAACG", "yeast fitness": 0.62}
{"variant": "GUUCCGUUGGCGAAAUGGUACCGCGUCUCCCUCCUAAGGAGAAGACUGCGGGUGCGAGUCCCGUACGGAACG", "yeast fitness": 0.557}
{"variant": "GUUCCGUUGGCGAAAUGGUCACGCGUCUCCCUCCUAAGGAGAAGAUUGCGGGUUCGAGUCCCGUACGGAUCG", "yeast fitness": 0.589}
{"variant": "GUUCCGUUGGCGAAUUCGUAACGCGUCUCCCUCCUAAGGAGAAGACUGCGGGUUCGAGUCACGUACGGAACG", "yeast fitness": "≤ 0.5"}
{"variant": "GUUCCGUUGGCGAAGUGGUAACGCGUUUCCCUCCUAAGGAGAAGACUGCGGGUUCGAGUCCCGUACGGAACG", "yeast fitness": 0.601}
{"variant": "GUUCCGUUGGCGAAGUGGUAACGCGUGUCCCUCCUAAGGAGAAGACUGCGGGUUCGAGUCCCGUACGGAACG", "yeast fitness": "≤ 0.5"}
{"variant": "GUUCCGUUGGCGAAAUGGUGACGCGUCUCCCUCCUAAGGAAAAGACUGCGCGUUCGAGUCCCGUACGGAACG", "yeast fitness": 0.532}
{"variant": "GUUCCGUUGGCGAUAUGGUAAGGCGUCUCCCUCCUAGGGAGAAGACUGCGGGUUCGAGUCCCGUACGGAACG", "yeast fitness": 0.631}
{"variant": "GUUCCGUUGGCGAAAUGGUUACGCGUUUCCCUCCUAAGGAGGAGACUGCGGGUCCGAGUCCCGUACGGAACG", "yeast fitness": "≤ 0.5"}
{"variant": "GUUCCGUUGGCGAAAUGGUUACGCGUCUCCGUCUUAAGGAGAAGACUGCGGGUUCGAGUCCCGUACUGAACG", "yeast fitness": "≤ 0.5"}
{"variant": "GUUCCGUUGGCGAAGUGGUAACGCGUCUACCUCCUAAGGAGAAGACUGCGGGUUCGAGUCGCGUACGGAACG", "yeast fitness": "≤ 0.5"}
{"variant": "GUUCCGUUGGCGAAAUGGUCAGGCGUCUCCCUCCUAAGGAGAAGACUGCGGGUUCGAGUCCCGUACGGAACG", "yeast fitness": "≤ 0.5"}
{"variant": "GUUCCGUUGGCGAAAUGGUACCGCGUCUCCCUUCUAAGGAGAAGACUGCGGAUUCGGGUCCCGUACUGAACG", "yeast fitness": "≤ 0.5"}
{"variant": "GUUCCGUUGGCGAACUGGUAACGCGUCUCCCUGCUAAGGAGAAGACUGCGGAUUCGAGUCCCGUACGGAACG", "yeast fitness": "≤ 0.5"}
{"variant": "GUUCCGUUGGCGAAUAGGUAACGCGUCUCCCUCCUUAGGAGAACACUGCGGGUUCAAGUCCCGUACGGAACG", "yeast fitness": "≤ 0.5"}
{"variant": "GUUCCGUUGGCGAAGUGGUAACGCGUCUCCCUCCUAAGGAGAAGACUACGGGUUCGAGUCCCGUGCGGAACG", "yeast fitness": 0.581}
{"variant": "GUUCCGUUGGCGAAGUGGUAACGCGUCUCCCUCCUAAGGAGAAGACUGCGGGUUCGAGUCCCGUACGGAACG", "yeast fitness": 0.932}
{"variant": "GUUCCGUUGGCGAAGUGGUACGGCGUCUCGCUCCUAUGGAGAAGACUGCGGGUUCGAGUCCCGUACGGAACG", "yeast fitness": 0.636}
{"variant": "GUUCCGUUGGCGAAGUGGUAACGCGUCUCCCUCCUAAGGAGAAGACUGCGGGUUCGAGUCUCGUACGGAACG", "yeast fitness": 0.564}
{"variant": "GUUCCGUUGGCGAAAUGGUACCGCGUCUCCCUCCUAAGGAGAAGACUGCGGAUUCGAGUCCCGUACGGAACG", "yeast fitness": "≤ 0.5"}
{"variant": "GUUCCGUUGGCGAAAUGGUCACGCGUCUCCCUACUAAGAAGAAGACUGCGGGUUCGAGUCCCGUACGGAACG", "yeast fitness": "≤ 0.5"}
{"variant": "GUUCCGUUGGCGAAAUGGUACCGCGUCUCCCUCCUAAGGAGGAGACUGCGGGUUCGAGUCCAGUACGGUACG", "yeast fitness": "≤ 0.5"}
{"variant": "GUUCCGUUGGCGAAAUGGUGACGUGUCUCCCUCCCAAGGAGAAGACUGCGGGUUCGACUCCCGUACGGAACG", "yeast fitness": 0.632}
{"variant": "GUUCCGUUGGCGAAAUGGUACCGACUCUCCCUCCUAAGGAGAAGACUGUGGGUUCGAGUCCCGUACGGAACG", "yeast fitness": "≤ 0.5"}
